Measurements: ChEMBL document CHEMBL4152188, “Design, synthesis and biological evaluation of C(4) substituted monobactams as antibacterial agents against multidrug-resistant Gram-negative bacteria” (Eur J Med Chem, 2018)
Values after ≈ are worked out from the molar mass of the structure shown.

How the values were obtained:
[1] = Elimination half life in mouse liver microsomes at 0.1 uM pre-incubated with compound followed by NADPH addition and measured after 60 mins by LC-MS/MS analysis; assay type: ADME, microsome; conditions: read-out: beta t1/2
[2] = test system: Klebsiella pneumoniae; experiment: Antibacterial activity against KPC-2 producing Klebsiella pneumoniae isolate 212229 after 18 hrs in presence of BPL by CLSI broth microdilution method; assay type: functional; conditions: isolate 212229, 18 h
How it was run: (§1)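 CLSI broth microdilution against clinical isolates (ESBL E. coli, KPC-2 MDR K. pneumoniae, IMP-4 MDR P. aeruginosa; five per species). Iron limitation: Mueller-Hinton broth supplemented with 16 mg/liter 2,2'-bipyridyl to complex iron and induce iron uptake systems. Read-out: MIC.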

[3] = test system: Pseudomonas aeruginosa; experiment: Antibacterial activity against IMP-4 producing Pseudomonas aeruginosa isolate 212886 after 18 hrs in presence of BPL by CLSI broth microdilution method; assay type: functional; conditions: isolate 212886, 18 h; how it was run: as §1
[4] = test system: Klebsiella pneumoniae; experiment: Antibacterial activity against KPC-2 producing Klebsiella pneumoniae isolate 212423 after 18 hrs by CLSI broth microdilution method; assay type: functional; conditions: isolate 212423, 18 h
[5] = test system: Pseudomonas aeruginosa; experiment: Antibacterial activity against IMP-4 producing Pseudomonas aeruginosa isolate 209471 after 18 hrs by CLSI broth microdilution method; assay type: functional; conditions: isolate 209471, 18 h
[6] = test system: Escherichia coli; experiment: Antibacterial activity against extended-spectrum beta-lactamase producing Escherichia coli isolate 212648 after 18 hrs in presence of BPL by CLSI broth microdilution method; assay type: functional; conditions: isolate 212648, 18 h; how it was run: as §1
[7] = test system: Escherichia coli; experiment: Selectivity index, ratio of MIC for against extended-spectrum beta-lactamase producing Escherichia coli isolate 208687 to MIC for extended-spectrum beta-lactamase producing Escherichia coli isolate 208687 in presence of BPL; assay type: functional
[8] = Metabolic bioavailability in human liver microsomes at 0.1 uM pre-incubated with compound followed by NADPH addition and measured after 60 mins by LC-MS/MS analysis; assay type: ADME, microsome
[9] = test system: Escherichia coli; experiment: Antibacterial activity against extended-spectrum beta-lactamase producing Escherichia coli isolate 208687 after 18 hrs in presence of BPL by CLSI broth microdilution method; assay type: functional; conditions: isolate 208687, 18 h; how it was run: as §1
[10] = test system: Escherichia coli; experiment: Selectivity index, ratio of MIC for against extended-spectrum beta-lactamase producing Escherichia coli isolate 106342 to MIC for extended-spectrum beta-lactamase producing Escherichia coli isolate 106342 in presence of BPL; assay type: functional
[11] = test system: Pseudomonas aeruginosa; experiment: Antibacterial activity against IMP-4 producing Pseudomonas aeruginosa isolate 207272 after 18 hrs in presence of BPL by CLSI broth microdilution method; assay type: functional; conditions: isolate 207272, 18 h; how it was run: as §1
[12] = test system: Escherichia coli; experiment: Selectivity index, ratio of MIC for against Escherichia coli isolate 210737 to MIC for Escherichia coli isolate 210737 in presence of BPL; assay type: functional
[13] = test system: Klebsiella pneumoniae; experiment: Antibacterial activity against KPC-2 producing Klebsiella pneumoniae isolate 212423 after 18 hrs in presence of BPL by CLSI broth microdilution method; assay type: functional; conditions: isolate 212423, 18 h; how it was run: as §1
[14] = test system: Klebsiella pneumoniae; experiment: Antibacterial activity against KPC-2 producing Klebsiella pneumoniae isolate 209632 after 18 hrs in presence of BPL by CLSI broth microdilution method; assay type: functional; conditions: isolate 209632, 18 h; how it was run: as §1
[15] = test system: Klebsiella pneumoniae; experiment: Selectivity index, ratio of MIC for against KPC-2 producing Klebsiella pneumoniae isolate 212229 to MIC for against KPC-2 producing Klebsiella pneumoniae isolate 212229 in presence of BPL; assay type: functional
[16] = test system: Klebsiella pneumoniae; experiment: Antibacterial activity against KPC-2 producing Klebsiella pneumoniae isolate 212232 after 18 hrs in presence of BPL by CLSI broth microdilution method; assay type: functional; conditions: isolate 212232, 18 h; how it was run: as §1
[17] = test system: Escherichia coli; experiment: Antibacterial activity against Escherichia coli isolate 210737 after 18 hrs in presence of BPL by CLSI broth microdilution method; assay type: functional; conditions: isolate 210737, 18 h; how it was run: as §1
[18] = test system: Klebsiella pneumoniae; experiment: Selectivity index, ratio of MIC for against KPC-2 producing Klebsiella pneumoniae isolate 212232 to MIC for against KPC-2 producing Klebsiella pneumoniae isolate 212232 in presence of BPL; assay type: functional
[19] = test system: Klebsiella pneumoniae; experiment: Antibacterial activity against KPC-2 producing Klebsiella pneumoniae isolate 209632 after 18 hrs by CLSI broth microdilution method; assay type: functional; conditions: isolate 209632, 18 h
[20] = Elimination half life in human liver microsomes at 0.1 uM pre-incubated with compound followed by NADPH addition and measured after 60 mins by LC-MS/MS analysis; assay type: ADME, microsome; conditions: read-out: beta t1/2
[21] = test system: Pseudomonas aeruginosa; experiment: Antibacterial activity against IMP-4 producing Pseudomonas aeruginosa isolate 209321 after 18 hrs in presence of BPL by CLSI broth microdilution method; assay type: functional; conditions: isolate 209321, 18 h; how it was run: as §1
[22] = test system: Escherichia coli; experiment: Antibacterial activity against extended-spectrum beta-lactamase producing Escherichia coli isolate 106342 after 18 hrs by CLSI broth microdilution method; assay type: functional; conditions: isolate 106342, 18 h
[23] = test system: Pseudomonas aeruginosa; experiment: Antibacterial activity against IMP-4 producing Pseudomonas aeruginosa isolate 209471 after 18 hrs in presence of BPL by CLSI broth microdilution method; assay type: functional; conditions: isolate 209471, 18 h; how it was run: as §1
[24] = test system: Klebsiella pneumoniae; experiment: Antibacterial activity against KPC-2 producing Klebsiella pneumoniae isolate 212229 after 18 hrs by CLSI broth microdilution method; assay type: functional; conditions: isolate 212229, 18 h
[25] = test system: Escherichia coli; experiment: Antibacterial activity against extended-spectrum beta-lactamase producing Escherichia coli isolate 212648 after 18 hrs by CLSI broth microdilution method; assay type: functional; conditions: isolate 212648, 18 h
[26] = test system: Klebsiella pneumoniae; experiment: Antibacterial activity against KPC-2 producing Klebsiella pneumoniae isolate 212232 after 18 hrs by CLSI broth microdilution method; assay type: functional; conditions: isolate 212232, 18 h
[27] = test system: Pseudomonas aeruginosa; experiment: Antibacterial activity against IMP-4 producing Pseudomonas aeruginosa isolate 212886 after 18 hrs by CLSI broth microdilution method; assay type: functional; conditions: isolate 212886, 18 h
[28] = test system: Escherichia coli; experiment: Antibacterial activity against extended-spectrum beta-lactamase producing Escherichia coli isolate 209285 after 18 hrs in presence of BPL by CLSI broth microdilution method; assay type: functional; conditions: isolate 209285, 18 h; how it was run: as §1
[29] = test system: Pseudomonas aeruginosa; experiment: Selectivity index, ratio of MIC for against IMP-4 producing Pseudomonas aeruginosa isolate 212886 to MIC for against IMP-4 producing Pseudomonas aeruginosa isolate 212886 in presence of BPL; assay type: functional
[30] = test system: Pseudomonas aeruginosa; experiment: Selectivity index, ratio of MIC for against IMP-4 producing Pseudomonas aeruginosa isolate 209321 to MIC for against IMP-4 producing Pseudomonas aeruginosa isolate 209321 in presence of BPL; assay type: functional
[31] = test system: Pseudomonas aeruginosa; experiment: Antibacterial activity against IMP-4 producing Pseudomonas aeruginosa isolate 209321 after 18 hrs by CLSI broth microdilution method; assay type: functional; conditions: isolate 209321, 18 h
[32] = test system: Klebsiella pneumoniae; experiment: Selectivity index, ratio of MIC for against KPC-2 producing Klebsiella pneumoniae isolate 209735 to MIC for against KPC-2 producing Klebsiella pneumoniae isolate 209735 in presence of BPL; assay type: functional
[33] = test system: Pseudomonas aeruginosa; experiment: Selectivity index, ratio of MIC for against IMP-4 producing Pseudomonas aeruginosa isolate 207272 to MIC for against IMP-4 producing Pseudomonas aeruginosa isolate 207272 in presence of BPL; assay type: functional
[34] = test system: Pseudomonas aeruginosa; experiment: Antibacterial activity against IMP-4 producing Pseudomonas aeruginosa isolate 208247 after 18 hrs by CLSI broth microdilution method; assay type: functional; conditions: isolate 208247, 18 h
[35] = test system: Escherichia coli; experiment: Antibacterial activity against Escherichia coli isolate 210737 after 18 hrs by CLSI broth microdilution method; assay type: functional; conditions: isolate 210737, 18 h
[36] = test system: Klebsiella pneumoniae; experiment: Selectivity index, ratio of MIC for against KPC-2 producing Klebsiella pneumoniae isolate 209632 to MIC for against KPC-2 producing Klebsiella pneumoniae isolate 209632 in presence of BPL; assay type: functional

| Structure (SMILES) | half-life at 0.1 µM [1] | MIC [2] | MIC [3] | MIC [4] | MIC [5] | MIC [6] | Selectivity Index [7] | Fh at 1 h, 0.1 µM [8] | MIC [9] | Selectivity Index [10] | MIC [11] | Selectivity Index [12] | MIC [13] | MIC [14] | Selectivity Index [15] | MIC [16] | MIC [17] | Selectivity Index [18] | MIC [19] | half-life at 0.1 µM [20] | further results |
| --- | --- | --- | --- | --- | --- | --- | --- | --- | --- | --- | --- | --- | --- | --- | --- | --- | --- | --- | --- | --- | --- |
| CC(C)C(O/N=C(\C(=O)N[C@@H]1C(=O)N(S(=O)(=O)O)C12CCCC2)c1csc(N)n1)c1cc(=O)c(O)cn1O (some centres not stated) | 6.25 h | 0.125 mg/L | 8 mg/L | 2 mg/L (≈ 3.51 µM) | 16 mg/L (≈ 28 µM) | 0.5 mg/L | 2 | 71.6% | 0.25 mg/L | 2 | 8 mg/L | 8 | 0.5 mg/L | 0.25 mg/L | 8 | 0.06 mg/L | 0.06 mg/L | 16 | 2 mg/L (≈ 3.51 µM) | 4.52 h | MIC [21]: 8 mg/L; MIC [22]: 0.5 mg/L (≈ 0.876 µM); MIC [23]: 16 mg/L; MIC [24]: 1 mg/L (≈ 1.75 µM); MIC [25]: 1 mg/L (≈ 1.75 µM); MIC [26]: 1 mg/L (≈ 1.75 µM); MIC [27]: 16 mg/L (≈ 28 µM); MIC [28]: 0.5 mg/L; Selectivity Index [29]: 2; Selectivity Index [30]: 1; MIC [31]: 8 mg/L (≈ 14 µM); Selectivity Index [32]: 8; Selectivity Index [33]: 2; MIC [34]: 16 mg/L (≈ 28 µM); MIC [35]: 0.5 mg/L (≈ 0.876 µM); Selectivity Index [36]: 8 |
| CC(C)C(O/N=C(\C(=O)N[C@@H]1C(=O)N(S(=O)(=O)O)[C@@H]1COC(N)=O)c1csc(N)n1)c1cc(=O)c(O)cn1O (some centres not stated) | 10.3 h | 0.25 mg/L | 4 mg/L | 1 mg/L (≈ 1.7 µM) | 8 mg/L (≈ 13.6 µM) | 0.25 mg/L | 2 | 62.2% | 0.25 mg/L | 2 | 4 mg/L | 1 | 0.5 mg/L | 2 mg/L | 4 | 0.25 mg/L | 0.25 mg/L | 4 | 8 mg/L (≈ 13.6 µM) | 2.93 h | MIC [21]: 4 mg/L; MIC [22]: 0.5 mg/L (≈ 0.848 µM); MIC [23]: 8 mg/L; MIC [24]: 1 mg/L (≈ 1.7 µM); MIC [25]: 1 mg/L (≈ 1.7 µM); MIC [26]: 1 mg/L (≈ 1.7 µM); MIC [27]: 4 mg/L (≈ 6.78 µM); MIC [28]: 0.125 mg/L; Selectivity Index [29]: 1; Selectivity Index [30]: 2; MIC [31]: 8 mg/L (≈ 13.6 µM); Selectivity Index [32]: 4; Selectivity Index [33]: 2; MIC [34]: 4 mg/L (≈ 6.78 µM); MIC [35]: 0.25 mg/L (≈ 0.424 µM); Selectivity Index [36]: 4 |
